# Assay outcomes (PubChem)
# In the library only some 2.5% were active in any assay of this set; here they are far more common.
# SENP7 inh – inhibitors of human SENP7 protease; Q9BQF6; hit rate 1.5% among 330,000; recombinant SENP7, Z-RLRGG-aminoluciferin luminescence, 40 min; inhibition, % at 5 µM;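 active = inhibition above about 50% at the single test dose, limit read from the data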;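 also: plate controls were DMSO with enzyme for no effect and no enzyme buffer wells for full effect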
# Target sequence (Q9BQF6 706-1050 limits assumed): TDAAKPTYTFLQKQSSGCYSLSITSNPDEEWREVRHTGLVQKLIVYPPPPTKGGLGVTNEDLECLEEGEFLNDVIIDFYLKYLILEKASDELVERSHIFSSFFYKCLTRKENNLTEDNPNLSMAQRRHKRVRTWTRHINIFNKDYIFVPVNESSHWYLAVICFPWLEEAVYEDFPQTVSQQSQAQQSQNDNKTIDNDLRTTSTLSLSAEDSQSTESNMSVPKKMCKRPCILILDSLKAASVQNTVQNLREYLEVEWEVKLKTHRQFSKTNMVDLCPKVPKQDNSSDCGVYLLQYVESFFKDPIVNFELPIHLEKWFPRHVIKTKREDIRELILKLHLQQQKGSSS
# SENP8 block-1 – inhibitors of human SENP8 protease; inhibition, % at 10 µM; Q96LD8; hit rate 1.2% among 330,000; purified SENP8, Z-RLRGG-aminoluciferin cleavage, luminescence; AID 2540; in the data active = inhibition above about 50%
# SENP6 block – SENP6 protease inhibition. hit rate 1.8% among 330,000. Q9GZR1. inhibition, % at 10 µM. Recombinant SENP6 catalytic domain, aminoluciferin luminescence;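 active = inhibition above about 50% at the single tested dose, limit read from the data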;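 also: plate controls were DMSO wells with enzyme for no effect and DMSO wells lacking enzyme for full effect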
# SENP8 block-2 – blocks human SENP8 cleavage of Nedd8 substrate. Q96LD8. recombinant SENP8, Nedd8 substrate fluorescence. inhibition, % at 20 µM. hit rate 0.64% among 360,000; in the data active = inhibition mostly above about 40%, no sharp cut-off; inactive = mostly below about 27%
# SENP1 inh – SENP1 (human) catalytic domain inhibition; hit rate 0.21% among 360,000; recombinant SENP1 catalytic domain, CyPet-SUMO1-YPet FRET cleavage; inhibition, % at 10 µM; Q9P0U3; AID 624204;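 active = inhibition at least 30% at 10 µM, raw YFP signal under a set limit, fluorescence ratio 0.5 to 1.5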;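 also: 0% = enzyme with DMSO and 100% = no enzyme wells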
# Target sequence (Q9P0U3 419-644 limits assumed): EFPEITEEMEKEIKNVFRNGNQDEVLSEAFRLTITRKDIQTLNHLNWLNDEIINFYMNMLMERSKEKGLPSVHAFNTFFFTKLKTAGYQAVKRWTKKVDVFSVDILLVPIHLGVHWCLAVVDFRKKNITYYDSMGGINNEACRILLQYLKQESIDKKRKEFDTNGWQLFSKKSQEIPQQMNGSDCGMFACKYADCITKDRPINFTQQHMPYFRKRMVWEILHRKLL
#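 System: Recombinant human SENP1 catalytic domain, His6-tagged | Incubation: Enzyme reaction for 50 min at room temperature, dark | Medium: Tris pH 8 with BME, BSA, NP40 and catalase | Also added: 25 nM SUMO1 FRET substrate | Compound: 10 µM single point, 0.5% DMSO | Measured by: FRET fluorescence in CFP and YFP emission channels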
# SENP8 conf – human SENP8 inhibition, confirmed; inhibition, % at 12.5 µM; AID 488912; Recombinant SENP8, Z-RLRGG-aminoluciferin luminescence, 60 min; shares compounds with SENP7 inh; hit rate 40% among 6,200;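 active = mean inhibition across replicates above about 50%, limit read from the data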
# SENP6 confirm – confirmation of human SENP6 protease inhibitors; shares compounds with SENP7 inh; recombinant SENP6, Z-RLRGG-aminoluciferin luminescence; inhibition, % at 12.5 µM; hit rate 58% among 6,200
# SENP7 confirm – human SENP7 inhibition, confirmed. shares compounds with SENP7 inh. recombinant SENP7, Z-RLRGG-aminoluciferin luminescence, 40 min. inhibition, % at 12.5 µM. hit rate 69% among 6,200. AID 488917
# Casp3 SENP sel – selectivity test for SENP inhibitors: human caspase-3 inhibition. shares compounds with SENP7 inh. purified caspase-3, Z-DEVD-aminoluciferin luminescence, 60 min. inhibition, % at 12.5 µM. hit rate 60% among 6,200. AID 488918;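 active = mean inhibition above about 50%, limit read from the data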;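 also: plate controls were enzyme with DMSO for no effect and wells without caspase-3 for full effect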
# Luc interf – counter-screen for SENP inhibitors: luminescence interference | shares compounds with SENP7 inh | Pre-incubated SENP8/Z-RLRGG-aminoluciferin, luciferase luminescence interference | inhibition, % at 12.5 µM | hit rate 39% among 6,200;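 active = mean inhibition above about 50% when retested at one dose, limit read from the data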;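 also: plate controls were DMSO wells with completed reaction for no effect and substrate without enzyme for full effect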
# * = called active by the depositor; nt = not tested or not shown.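 The calls were made as follows, unless noted: active = mean inhibition above about 50% in the one-dose retest (limit read from the data); inactive = the rest.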
SMILES,SENP7 inh,SENP8 block-1,SENP6 block,SENP8 block-2,SENP1 inh,SENP8 conf,SENP6 confirm,SENP7 confirm,Casp3 SENP sel,Luc interf
COc1cccc(C(=O)Nc2cc(Cl)c(O)c(Cl)c2)c1,59*,55*,71*,8,2,64*,64*,89*,85*,68*
N/C(=N\OC(=O)c1cccc([N+](=O)[O-])c1)c1ccccn1,61*,37,50*,13,2,35,46,75*,80*,50
COc1ccc(N=Cc2cc(Cc3ccccc3Cl)cc([N+](=O)[O-])c2O)cc1OC,10,22,45,31,10,nt,nt,nt,nt,nt
COc1cccc(C(=O)Nc2ccc(C3CC3(Cl)Cl)cc2)c1 (stereo not drawn),94*,92*,85*,12,1,96*,97*,103*,92*,40
CCS(=O)(=O)c1ccc(O)c(NC(=O)Nc2cccc3ccccc23)c1,1,-5,3,-25,1,nt,nt,nt,nt,nt
Cc1ccc(N=Cc2c(C)[nH]n(-c3nc4ccccc4[nH]3)c2=O)cc1,95*,86*,94*,14,-17,88*,55*,94*,95*,90*
CCS(=O)(=O)c1ccc(C=NNc2nc3ccccc3o2)cc1,nt,nt,nt,-220,4,nt,nt,nt,nt,nt
CNC(=O)COC(=O)c1ccc(-c2nc3ccccc3s2)s1,97*,93*,97*,-282,-6,26,31,51*,52*,32
COc1ccc(C2=NN(CN3C(=O)C(=O)c4ccccc43)C(c3ccc(Br)cc3)C2)cc1 (stereo not drawn),81*,-5,-10,5,-1,-12,-8,2,4,0
COc1ccccc1NC(=O)c1ccc2c(c1)OCO2,51*,38,60*,4,0,51*,48,84*,79*,60*
CCOC(=O)c1ccc(NC(=O)c2ccccc2C)cc1,65*,58*,70*,6,2,69*,59*,87*,54*,55*
CCOc1ccc(N2C(=O)c3cccnc3C2=O)cc1,16,-7,4,6,2,nt,nt,nt,nt,nt
Cc1cc(/C=N/Nc2nc(N)ncc2[N+](=O)[O-])c(C)n1-c1cccc(C(F)(F)F)c1,-15,-16,1,nt,nt,nt,nt,nt,nt,nt
O=C(CSc1ncccc1C(=O)O)c1ccccc1,-5,-16,-13,3,0,nt,nt,nt,nt,nt
CCOC(=O)c1sc(NC(=O)Nc2ccccc2F)nc1C,93*,67*,77*,-10,1,17,23,62*,62*,16
CCC1=NN(C(=O)c2ccc(Cl)cc2)C(O)(c2ccc(C)cc2)C1 (stereo not drawn),11,1,9,8,-1,nt,nt,nt,nt,nt
COc1ccc(/C=C2\CCC(C3CCCC3)C2=O)cc1OC (stereo not drawn),1,-5,12,17,-7,nt,nt,nt,nt,nt
COc1ccc2oc(=O)c(C(=O)Nc3ccccc3C)cc2c1,74*,47,65*,-12,-53,38,36,45,50*,11
Clc1ccc(Nc2nc(-c3ccncc3)cs2)cc1,7,-7,5,-17,-2,nt,nt,nt,nt,nt
O=C(Nc1cccc(F)c1)Nc1ccc2c(c1)OCO2,96*,85*,93*,0,1,84*,86*,99*,86*,80*
Cc1ccnc(NC(=O)Nc2cccc(F)c2)n1,67*,44,28,9,4,30,31,57*,61*,12
CC(C)Oc1ccc(/C(O)=C2/C(=O)C(=O)N(CCN3CCNCC3)C2c2cccc([N+](=O)[O-])c2)cc1 (stereo not drawn),5,8,7,16,2,nt,nt,nt,nt,nt
CC(=O)Nc1ccc(/C=C/c2noc(-c3ccccc3O)n2)cc1,59*,-7,-36,-237,-6,4,2,1,0,2
CN(C)c1ccc(N=Nc2ccccc2C(=O)OCC(=O)NC2CCCC2)cc1,5,0,7,26,3,nt,nt,nt,nt,nt
Cc1ccc(O)c(NC(=O)c2ccc3c(c2)C(=O)N(CC(C)C)C3=O)c1,32,1,-3,17,0,nt,nt,nt,nt,nt
SMILES,SENP7 inh,SENP8 block-1,SENP6 block,SENP8 block-2,SENP1 inh,SENP8 conf,SENP6 confirm,SENP7 confirm,Casp3 SENP sel,Luc interf
CS(=O)(=O)c1ccc2nc(NC(=O)c3cc([N+](=O)[O-])cc([N+](=O)[O-])c3)sc2c1,3,26,17,8,2,nt,nt,nt,nt,nt
C/C(N)=C(/C#N)C(=O)CSc1nc(-c2ccccc2)c(-c2ccccc2)o1,7,9,10,-135,1,nt,nt,nt,nt,nt
COC(=O)c1ccc(NC(=O)Nc2cccc(F)c2)cc1,90*,79*,88*,4,-1,75*,75*,96*,69*,9
O=C(C[C@H]1C/C=C\CCCC(=O)OC[C@H]2CCCN2C1=O)NCCO,-11,-12,-13,16,2,nt,nt,nt,nt,nt
CSc1ncccc1C(=O)OCc1ccccc1,18,26,54*,21,1,9,19,60*,32,32
O=C(Nc1nc(=O)c2ccccc2s1)c1ccc(Cl)cc1,27,-22,7,24,3,nt,nt,nt,nt,nt
Cc1cccc(/N=C/c2c(O)[nH]c3ccccc23)n1,3,75*,88*,-3,-12,4,73*,94*,72*,38
O=C(Nc1cccc2ccccc12)c1cccc(F)c1,-4,-7,0,5,-1,nt,nt,nt,nt,nt
O=[N+]([O-])c1ccccc1N/N=C/c1ccccc1,95*,61*,63*,20,3,22,21,11,26,-3
CCCCOCCCNC(=O)CN1C(=O)c2ccccc2C1=O,88*,4,-27,12,1,-1,0,-1,-1,-4
Cc1nn(-c2ccc(F)cc2)c2sc(C(=O)O)cc12,98*,0,-10,8,3,4,2,6,-3,-13
O=c1nc2c(-c3ccccc3F)n[nH]n2c2ccccc12,90*,90*,85*,-272,-80,79*,92*,100*,93*,53*
COCCCNS(=O)(=O)c1cc2c3c(c1)C(C)C(=O)N3CCC2 (stereo not drawn),-2,-6,-3,3,-2,nt,nt,nt,nt,nt
O=C(O)c1cn(C2CC2)c2cc(N3CCN(S(=O)(=O)c4ccc5c(c4)OCCO5)CC3)c(F)cc2c1=O,-5,-7,-22,-383,2,nt,nt,nt,nt,nt
